Measured values from article PMC4559355 (Journal of nuclear medicine : official publication, Society …, 2015).

Tests used:
[1] = Stability in phosphate-buffered saline; assay type: physicochemical; details: formulated in phosphate-buffered saline
[2] = Mouse serum stability; assay type: in vitro ADME; details: mouse serum 0.5 mL + radiotracer 12.5 µL (0.74 MBq), 37°C, 60 min, ethanol precipitation of serum proteins, HPLC
[3] = test system: DX3puroβ6 (αvβ6 +) cells; experiment: Cell binding and internalization, DX3puroβ6 cells; assay type: cell-based; details: in vitro, ratio x:1
How it was run: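 Radiolabelled tracer was incubated with DX3puroβ6 (αvβ6+) and DX3puro (αvβ6−) cells for 60 min, n = 4 per cell line and condition. Bound and internalized activity are each expressed as a fraction of total radioactivity, with SD. Uptake and internalization ratios are DX3puroβ6 over DX3puro values.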

[4] = test system: DX3puroβ6 tumor (αvβ6-positive); experiment: Biodistribution, DX3puroβ6 xenograft tumor; assay type: in vivo, mouse; details: ratio x:1; for DX3puroβ6/DX3puro tumor uptake ratio: paired DX3puroβ6–DX3puro mouse model
How it was run: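 Female athymic nude mice received subcutaneous DX3puro and DX3puroβ6 cells (3 × 10^6 each) on opposite flanks. Radiotracer in phosphate-buffered saline was given at 1.1–2.0 MBq/animal by tail-vein injection under 2% isoflurane. Mice were killed under 4% isoflurane at 1, 2 and 4 h (n = 3/time point). Tissues were rinsed and γ-counted; values are decay-corrected %ID/g, and ratios are taken from these.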

[5] = test system: BxPC-3 tumor (αvβ6-positive); experiment: Biodistribution, BxPC-3 xenograft tumor; assay type: in vivo; details: BxPC-3 mouse model, ratio x:1
[6] = Biodistribution, nontumor organs; assay type: in vivo; details: female, athymic nude, mouse, iv, total radioactivity
[7] = test system: DX3puroβ6 tumor; experiment: Radiotracer stability in DX3puroβ6 tumor; assay type: in vivo, mouse; details: tumor collected 1 h after injection, homogenized, ethanol precipitation, HPLC
How it was run: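 Female athymic nude mice carried paired subcutaneous DX3puroβ6 and DX3puro xenografts (3 × 10^6 cells each, opposite flanks). After intravenous radiotracer, the DX3puroβ6 tumor was harvested at 1 h and homogenized. Proteins were removed by ethanol precipitation, and the supernatant was analysed by HPLC for intact radiotracer.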

[8] = test system: BxPC-3 tumor; experiment: Radiotracer stability in BxPC-3 tumor; assay type: in vivo, mouse; details: tumor collected 1 h after injection, homogenized, ethanol precipitation, HPLC
How it was run: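 BxPC-3 xenografts came from 3.5 × 10^6 cells injected subcutaneously in female athymic nude mice. Radiotracer was given intravenously. Tumor was excised 1 h later and homogenized. Proteins were precipitated with ethanol, and supernatant aliquots were analysed by HPLC for intact versus degraded radiotracer.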

[9] = HPLC analysis of urine metabolites; assay type: in vivo; details: mouse urine, ethanol precipitation
[10] = paired mouse model, throughout (1, 2 and 4 h)
[11] = gallbladder, stomach, intestine

## CC(C)C[C@H](NC(=O)[C@H](CC(=O)O)NC(=O)CNC(=O)[C@H](CCCNC(=N)N)NC(=O)[C@H](CC(C)C)NC(=O)[C@H](CC(N)=O)NC(=O)[C@@H]1CCCN1C(=O)[C@@H](NC(=O)[C@H](C)NC(=O)[C@H](CC(N)=O)NC(=O)CCOCCOCCOCCOCCOCCOCCOCCOCCOCCOCCOCCOCCOCCOCCOCCOCCOCCOCCOCCOCCOCCOCCOCCOCCOCCOCCOCCOCCNC(=O)c1ccc(F)cc1)C(C)C)C(=O)N[C@@H](CCC(N)=O)C(=O)N[C@H](C(=O)N[C@@H](CC(C)C)C(=O)N[C@@H](C)C(=O)N[C@@H](CCC(N)=O)C(=O)N[C@@H](CCCCN)C(=O)N[C@H](C(=O)N[C@@H](C)C(=O)N[C@@H](CCCNC(=N)N)C(=O)N[C@H](C(=O)NCCOCCOCCOCCOCCOCCOCCOCCOCCOCCOCCOCCOCCOCCOCCOCCOCCOCCOCCOCCOCCOCCOCCOCCOCCOCCOCCOCCOCCC(N)=O)[C@@H](C)O)C(C)C)C(C)C [compound 5, ^18F-FBA-PEG28-A20FMDV2-PEG28]
[1]
  Stable in phosphate-buffered saline (time): ≥ 4 h
[2]
  Radiotracer remaining intact in mouse serum: 80%
[3]
  Internalization ratio for the DX3puroβ6–DX3puro cell pair: 41
  Uptake (binding) ratio for the DX3puroβ6–DX3puro cell pair: 20
[4]; 1 h
  DX3puroβ6/DX3puro tumor uptake ratio: 6.5
[4]; 4 h
  DX3puroβ6/DX3puro tumor uptake ratio: 10.7
[4]; [10]
  DX3puroβ6 tumor–to–blood ratio: greater than 4.5
[5]; 4 h
  BxPC-3–to–blood ratio: greater than 20
  BxPC-3–to–liver ratio: greater than 20
[5]
  BxPC-3–to–pancreas ratio: ≥ 9
[6]; [11]
  tissue uptake at 1 h: < 15 %ID/g
[6]; pancreas
  tissue uptake at 1 h: 0.46 ± 0.07 %ID/g
  tissue uptake at 4 h: 0.25 ± 0.07 %ID/g
[7]
  Apparent metabolic breakdown of radioactivity extracted from DX3puroβ6 tumor: less than 20%
[8]
  Apparent breakdown of radioactivity extracted from BxPC-3 tumor: less than 20%
[9]
  Minor new peak in urine HPLC (slightly longer retention time): 18%

## CC(C)C[C@H](NC(=O)[C@H](CC(=O)O)NC(=O)CNC(=O)[C@H](CCCNC(=N)N)NC(=O)[C@H](CC(C)C)NC(=O)[C@H](CC(N)=O)NC(=O)[C@@H]1CCCN1C(=O)[C@@H](NC(=O)[C@H](C)NC(=O)[C@H](CC(N)=O)NC(=O)c1ccc(F)cc1)C(C)C)C(=O)N[C@@H](CCC(N)=O)C(=O)N[C@H](C(=O)N[C@@H](CC(C)C)C(=O)N[C@@H](C)C(=O)N[C@@H](CCC(N)=O)C(=O)N[C@@H](CCCCN)C(=O)N[C@H](C(=O)N[C@@H](C)C(=O)N[C@@H](CCCNC(=N)N)C(=O)N[C@H](C(=O)NCCOCCOCCOCCOCCOCCOCCOCCOCCOCCOCCOCCOCCOCCOCCOCCOCCOCCOCCOCCOCCOCCOCCOCCOCCOCCOCCOCCOCCC(N)=O)[C@@H](C)O)C(C)C)C(C)C [compound 4, ^18F-FBA-A20FMDV2-PEG28]
[1]
  Stable in phosphate-buffered saline (time): ≥ 4 h
[2]
  Radiotracer remaining intact in mouse serum: 76%
[3]
  Internalization ratio for the DX3puroβ6–DX3puro cell pair: 9.4
  Uptake (binding) ratio for the DX3puroβ6–DX3puro cell pair: 7.1
[4]; [10]
  DX3puroβ6 tumor–to–DX3puro tumor ratio: greater than 2.5
  DX3puroβ6 tumor–to–blood ratio: greater than 2
[6]; [11]
  tissue uptake at 1 h: < 15 %ID/g
